High-throughput results (PubChem BioAssay)
FXN GAA850 act: frataxin GAA850 promoter activation | HEK293 lucGAA850 FXN promoter luciferase reporter, 24 h; percent of 10 µM SAHA response | AID 540364 | 360,000 tested, 0.56% active | activation, % at 6 µM;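 active means activation above the average of all compounds screened plus 3 SD, cutoff fixed separately per campaign, cut at about 7.5% in these data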;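 further: 0% = DMSO wells and 100% = 10 µM SAHA wells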
CaV13 ICDI inh: Disruptors of the CACNA1D IQ motif to Ca2+-dependent inactivation inhibitor domain association, primary screening, Förster resonance energy transfer in intact living …; HEK cells, CFP/YFP FRET ICDI-IQ, plate reader, 10 min; percent FRET-ratio fall versus neutral wells; inhibition, % at 12.3 µM; 340,000 tested, 0.098% active;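 active means mean replicate inhibition of at least 30% and at least 1% of replicates passing that level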;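 further: 0% = median of the neutral control wells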
Xi reactivation: X-chromosome reactivation activator; AID 743238; 360,000 tested, 0.055% active; activation, % at 7.58 µM; XiGFP mouse fibroblasts, % GFP-positive cells imaging, 3 d; cells co-treated with 5-aza-dC sensitizer; scaled so ellipticine positive control = 100%;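 active means mean normalized replicate activation at least 10% and every replicate at or above 10%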;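 further: 0% = median of on-plate neutral control wells and 100% = ellipticine 6 µM median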
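System: 68-5-11 XiGFP fibroblast line | Buffer or medium: DMEM containing 5-aza-dC | Compound: Single point | Times: Compounds 3 days, fix/stain 15 min at room temperature | Benchmarks: Positive control ellipticine, 6 µM final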
INS-1E GSIS act: primary screen for activators of insulin secretion dependent on glucose, INS-1E cells, GLuc reporter luminescence. AID 743287. INS-1E GLuc reporter insulin secretion, 2-3 h. 370,000 tested, 0.61% active. activation, % at 16.6 µM;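 active means lowest replicate activation of at least 40%, so every replicate reaches that level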;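 further: 0% = median of neutral control wells and 100% = median of IBMX positive control wells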
Numbers without * were called inactive; x = no result given. Sampled rows, rich in hits. Any-hit rate of the full collection: about 1%.

SMILES | FXN GAA850 act | CaV13 ICDI inh | Xi reactivation | INS-1E GSIS act
CC(=O)OCCNc1cc(Sc2nc3ccccc3[nH]2)c2nonc2c1[N+](=O)[O-] | 0.8 | -6.5 | 17.0* | 121.2*
Nn1c(SCC(=O)N2CCCC2)nnc1-c1cccs1 | 2.0 | 32.9* | 1.0 | 6.1
NC(=O)c1ccsc1NC(=O)CSc1ncnc2sccc12 | 3.0 | -6.3 | 0.4 | 56.8*
CCOC(=O)c1ccccc1NC(=O)CN(c1ccccc1OC)S(C)(=O)=O | 0.9 | -6.4 | x | 62.1*
C[C@@H]1CN([C@@H](C)CO)C(=O)c2cc(NC(=O)Nc3cccc4ccccc34)ccc2O[C@@H]1CN(C)Cc1ccc(C(=O)O)cc1 | x | x | -0.8 | -9.7
COc1ccccc1N(CC(=O)NCC1CCCO1)C(=O)CNS(=O)(=O)c1ccc(Cl)cc1 (configuration not stated) | 1.3 | -14.9 | 0.2 | 41.9*
Cc1cc(C)cc(C(=O)N2CCC(CCC(=O)NC3CC3)CC2)c1 | -0.1 | -10.7 | -0.1 | 2.7
c1ccc(C[C@H]2CNCCN2CCCCC2CCCCC2)cc1 | 3.9 | -5.6 | 0.1 | 56.9*
CCOC(=O)Nc1cccc(OCC(=O)Nc2ccc3c(c2)CCC3)c1 | -0.2 | -6.0 | -0.5 | 44.9*
C[N+](C)(CCOc1ccccc1)Cc1ccccc1 | -0.9 | -5.6 | 0.0 | x
O=C(C[C@H]1CC[C@H](NC(=O)NC2CCCCC2)[C@@H](CO)O1)NCc1ccc(F)cc1 | x | x | 0.2 | -6.0
COc1cc(-c2ccc3c(=O)c4ccccc4n(C)c3c2)cc(OC)c1OC | -2.8 | -6.5 | 0.0 | 10.7
COc1cc(/C=N/NC(=O)CNC(=O)c2cccs2)ccc1O | 1.2 | -14.8 | 0.5 | 45.9*
COc1ccc(NC(=O)Nc2ccc3c(c2)C(=O)N([C@@H](C)CO)C[C@@H](C)[C@@H](CN(C)S(=O)(=O)c2ccc(F)cc2)OCCCC[C@@H](C)O3)cc1 | x | x | 0.2 | -8.2
O=C(/C=C/c1ccc2c(c1)OCO2)Nc1c(C(=O)O)[nH]c2ccccc12 | -4.6 | -5.1 | 0.0 | -13.6
COc1ccc(CCC(=O)NC2CCC(C)CC2)cc1 (configuration not stated) | -1.1 | -4.9 | 0.3 | 77.2*
CCOc1nc(C)ccc1-c1noc(-c2ccccn2)n1 | 6.6 | x | x | x
Cc1noc(C)c1NC(=O)N(C)C[C@H]1OCCCC[C@@H](C)Oc2ccc(NC(=O)NC3CCCCC3)cc2C(=O)N([C@H](C)CO)C[C@@H]1C | x | x | 0.0 | -1.0
O=[N+]([O-])c1cccc(-c2nnc3ccc4ccccc4n23)c1 | 2.4 | -4.3 | 0.1 | 55.1*
NNC(=O)c1sc(-c2ccc(Cl)cc2)cc1N | -0.2 | -4.8 | 19.1* | 19.8
C[C@@H]1CCCCO[C@@H](CN(C)Cc2ccc(C(=O)O)cc2)[C@H](C)CN([C@H](C)CO)C(=O)c2cc(NC(=O)Cc3ccccc3)ccc2O1 | x | x | -0.1 | 20.0
C[C@@H]1CN([C@@H](C)CO)C(=O)Cc2cc(NC(=O)Nc3ccccc3)ccc2O[C@@H]1CN(C)C(=O)Nc1cccc2ccccc12 | x | x | 0.1 | -12.5
Cc1ccc(S(=O)(=O)N(C)C[C@H]2Oc3ccc(NC(=O)C4CCCCC4)cc3CC(=O)N([C@@H](C)CO)C[C@H]2C)cc1 | x | x | -0.4 | -14.5
COCC#Cc1ccc2c(c1)O[C@@H](CN(C)Cc1ccncc1)[C@@H](C)CN([C@@H](C)CO)S2(=O)=O | x | x | -1.1 | 0.8
O=C(Nc1cccc(Cl)c1)Nc1nnc(CSCCOc2ccc(Cl)cc2)s1 | 0.8 | -3.8 | 0.0 | 54.2*
C=C1C(=O)[C@]23C[C@H]1CCC2[C@@]1(C)C(C[C@@H]3O)[C@](C)(C(=O)OC)CC[C@@H]1O (some centres not stated) | x | -4.7 | -0.1 | 86.8*
CCn1c(SCC(=O)NCCc2ccccc2)nc2c([nH]c3ccccc32)c1=O | 6.6 | -2.7 | 0.2 | 1.6
CC(CCc1ccccc1)NCC(O)c1ccc(O)c(C(N)=O)c1 (configuration not stated) | -2.1 | -4.0 | -0.1 | x
Cc1cc(C(C)(C)CC(C)(C)C)ccc1OCCOCC[N+](C)(C)Cc1ccccc1 | 1.7 | -4.6 | -0.3 | 333.2*
O=C(CSc1nc(-c2ccccc2)c(-c2ccccc2)o1)N1CCCCC1 | -0.8 | -7.2 | 0.1 | -21.1
